Test results reported in ChEMBL document CHEMBL4627401, “Structure Optimization of Gatastatin for the Development of γ-Tubulin-Specific Inhibitor” (ACS Med Chem Lett, 2020).
The source made the active and inactive calls. No cut-off for these calls is given here.

Key:
HeLa [1] = assay: Cytotoxicity against human HeLa cells assessed as reduction in cell viability incubated for 48 hrs by WST8 cells; format: functional, cell-based
Summary of the method: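 HeLa cells were exposed to a range of concentrations for 48 h. Growth was read by WST-8 cell counting, and IC50 values were calculated from the resulting curves.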

HeLa [2] = assay: Inhibition of gamma-tubulin in human HeLa cells assessed as abnormal spindle formation at 30 uM incubated for 24 hrs by immunofluorescence microscopy analysis relative to control; format: cell-based
Summary of the method: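 Exponentially growing HeLa cells were treated with 30 μM for 24 h, then spindle morphology was classified as normal bipolar, bipolar with misaligned chromosomes, or multipolar. More than 100 cells were scored per experiment. Mean ± SD, three independent experiments, with DMSO as control.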

HeLa [3] = assay: Inhibition of gamma-tubulin nucleation in human HeLa cells at 100 uM incubated for 15 mins; format: cell-based
HeLa [4] = assay: Cytotoxicity against human HeLa cells assessed as cell viability at 100 uM incubated for 48 hrs by WST8 cells relative to control; format: functional; conditions: read-out: Activity
HeLa [5] = assay: Induction of microtubule depolymerization in human HeLa cells at 30 uM incubated for 24 hrs by immunofluorescence microscopy; format: functional, cell-based
Summary of the method: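 Interphase HeLa cells were treated for 24 h at 30 μM, then the MT network structure was examined by microscopy.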

Sus scrofa domesticus [6] = organism: Sus scrofa domesticus; assay: Inhibition of porcine brain tubulin polymerization assessed as residual tubulin polymerization at 30 uM in presence of 0.8 M glutamate incubated for 30 mins by SDS-PAGE analysis (reference value: 84.8 +/- 9.9 %)
Summary of the method: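 Polymer was separated by ultracentrifugation (200,000g, 10 min, 25 °C), tubulin measured by 10% SDS-PAGE densitometry and expressed as % polymerized. Mean ± SD, three independent experiments.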

HeLa [7] = assay: Induction of microtubule depolymerization in human HeLa cells at 100 nM incubated for 6 hrs by immunofluorescence microscopic method; format: functional, cell-based
Sus scrofa domesticus [8] = organism: Sus scrofa domesticus; assay: Induction of porcine brain tubulin polymerization at 10 uM in presence of 0.2 M glutamate incubated for 30 mins by SDS-PAGE analysis (reference value: 36.3 +/- 8.1 %)
Homo sapiens = organism: Homo sapiens; assay: Inhibition of human gamma tubulin assessed as reduction in GTP binding to gamma-tubulin at 50 uM incubated for 15 mins by alpha-[32P]-GTP binding assay
HeLa [9] = assay: Inhibition of gamma-tubulin nucleation in human HeLa cells at 30 uM incubated for 15 mins; format: cell-based
HeLa [10] = assay: Inhibition of gamma-tubulin nucleation in human HeLa cells at 10 uM incubated for 15 mins; format: cell-based
HeLa [11] = assay: Inhibition of gamma-tubulin in human HeLa cells assessed as abnormal spindle formation at 1 uM incubated for 24 hrs by immunofluorescence microscopy analysis relative to control; format: cell-based
HeLa [12] = assay: Inhibition of gamma-tubulin nucleation in human HeLa cells at 0.3 uM incubated for 15 mins; format: cell-based
HeLa [13] = assay: Inhibition of gamma-tubulin in human HeLa cells assessed as abnormal spindle formation incubated for 24 hrs by immunofluorescence microscopy analysis; format: cell-based

Row | Structure (SMILES) | IC50 (HeLa [1]) | inhibition (HeLa [2]) | inhibition (HeLa [3]) | viability at 100 µM (HeLa [4]) | Activity (HeLa [5]) | Activity (Sus scrofa domesticus [6]) | Activity (HeLa [7]) | Activity (Sus scrofa domesticus [8]) | inhibition (Homo sapiens) | inhibition (HeLa [9]) | inhibition (HeLa [10]) | inhibition (HeLa [11]) | inhibition (HeLa [12]) | inhibition (HeLa [13])
1 | COc1cc2c(=O)c(-c3cc(OC)c4c(c3OC)OC(C)(C)O4)coc2cc1OCc1ccccc1 | > 100 µM | inactive | inactive | 100% | inactive | 69 to 92% | – | – | – | – | – | – | – | –
2 | COc1cc(-c2coc3cc(OCc4ccccc4)c(OCc4ccccc4)cc3c2=O)c(OC)c2c1OC(C)(C)O2 | > 100 µM | inactive | – | 102% | inactive | 69 to 92% | – | – | – | – | – | – | – | –
3 | COc1cc2c(c(OC)c1OC)-c1ccc(OC)c(=O)cc1[C@@H](NC(C)=O)CC2 | – | – | – | – | – | – | Active | – | – | – | – | – | – | –
4 | CC(=O)O[C@H]1C(=O)[C@@]2(C)[C@H]([C@H](OC(=O)c3ccccc3)[C@]3(O)C[C@H](OC(=O)[C@H](O)[C@@H](NC(=O)c4ccccc4)c4ccccc4)C(C)=C1C3(C)C)[C@]1(OC(C)=O)CO[C@@H]1C[C@@H]2O | – | – | – | – | – | – | Active | 91.6% | – | – | – | – | – | –
5 | COc1cc2c(=O)c(-c3cc(OC)c4c(c3OC)OCO4)coc2cc1OCc1ccccc1 | 10.5 µM | Active | – | – | inactive | 69 to 92% | – | – | Active | Active | inactive | – | – | –
6 | COc1cc(-c2coc3cc(OCc4ccccc4)c(O)cc3c2=O)c(OC)c2c1OCO2 | 5.8 µM | – | – | – | inactive | 69 to 92% | – | – | – | Active | – | – | – | –
7 | C=CCOc1cc2c(=O)c(-c3cc(OC)c4c(c3OC)OC(C)(C)O4)coc2cc1OCc1ccccc1 | > 100 µM | inactive | – | 107% | inactive | 69 to 92% | – | – | – | – | – | – | – | –
8 | COc1cc2c(=O)c(-c3cc(OC)c(OC)c(OC)c3OC)coc2cc1OCc1ccccc1 | > 100 µM | 65% | – | 77.3% | inactive | 69 to 92% | – | – | – | Active | inactive | – | – | –
9 | COc1cc(-c2coc3cc(OCc4ccccc4)c(OC4CCCCO4)cc3c2=O)c(OC)c2c1OCO2 (centres undefined) | > 100 µM | – | inactive | 99.1% | inactive | 69 to 92% | – | – | – | – | – | – | – | –
10 | COc1cc2c(=O)c(-c3ccc4c(c3)OCO4)coc2cc1OCc1ccccc1 | > 100 µM | inactive | inactive | 101% | inactive | 69 to 92% | – | – | – | – | – | – | – | –
11 | COc1cc(-c2coc3cc(OCc4ccccc4)c(OCc4ccccc4)cc3c2=O)c(OC)c2c1OCO2 | 1.1 µM | – | – | – | inactive | 69 to 92% | – | – | – | Active | – | Active | – | –
12 | C#CCOc1cc2c(=O)c(-c3cc(OC)c4c(c3OC)OC(C)(C)O4)coc2cc1OCc1ccccc1 | > 100 µM | inactive | – | 102% | inactive | 69 to 92% | – | – | – | – | – | – | – | –
13 | C#CCOc1cc2c(=O)c(-c3cc(OC)c4c(c3OC)OCO4)coc2cc1OCc1ccccc1 | 0.8 µM | – | – | – | inactive | 69 to 92% | – | – | Active | Active | – | Active | Active | Dose-dependent effect
14 | COc1cc(-c2coc3cc(OCc4ccccc4)c(OC4CCCCO4)cc3c2=O)c(OC)c2c1OC(C)(C)O2 (centres undefined) | > 100 µM | inactive | – | 101% | inactive | 69 to 92% | – | – | – | – | – | – | – | –
15 | C=CCOc1cc2c(=O)c(-c3cc(OC)c4c(c3OC)OCO4)coc2cc1OCc1ccccc1 | 9.9 µM | – | – | – | inactive | 69 to 92% | – | – | – | Active | – | – | – | –
16 | COc1cc(-c2coc3cc(OCc4ccccc4)c(O)cc3c2=O)c(OC)c2c1OC(C)(C)O2 | > 13 µM | inactive | – | – | inactive | 69 to 92% | – | – | – | – | – | – | – | –
